Publication PMC4040673 (Cell Death & Disease, 2014)

What was measured:
[1] = system: HT-22 cells; experiment: Cell viability; type: cell-based, mouse; conditions: siRNA transfected (Lipofectamine-2000), glutamate 2 mM, 12 h
Summary of the method: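 HT-22 cells seeded at 10 000 cells/well in 96-well plates, in DMEM with 10% heat-inactivated calf serum at 37 °C. siRNA transfected with Lipofectamine-2000, then exposed to 2 mM glutamate for 12 h. MTT at 0.5 mg/ml for 1 h; absorbance read at 570 nm with 630 nm reference. Controls set to 100%. At least three repeats, n=8 per condition.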

[2] = system: AIF; type: cell-based, mouse; conditions: peptide 50 μM or siRNA transfected; glutamate 2 mM, 12 h
Summary of the method: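 HT-22 cells carried siRNA (Lipofectamine-2000) or 50 μM peptide (cationic lipid protein-transfection reagent) and were seeded on chamber slides. Exposed to 2 mM glutamate for 12–14 h. Fixed in 4% paraformaldehyde, permeabilised with 0.04% Triton X, and immunostained for AIF with Alexa 568/488 secondaries and DAPI. Imaged by confocal laser scanning with a 63× 1.4-NA oil objective.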

[3] = system: HT-22 cells; experiment: Cell viability of glutamate-treated HT-22 cells in medium without Ca2+; type: cell-based, mouse; conditions: glutamate 2 mM, 12–14 h, n=4
[4] = system: HT-22 cells; experiment: Annexin-V-FITC/PI flow cytometry in glutamate-treated HT-22 cells; type: cell-based, mouse; conditions: siRNA transfected; glutamate 2 mM
Summary of the method: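 HT-22 cells grown at 37 °C, 5% CO2 in DMEM with 10% heat-inactivated calf serum. Transfected with scrambled or mouse CypA siRNA (Lipofectamine-2000), then given 2 mM glutamate. Stained with Annexin-V-FITC/PI by kit and run on a FACScan: FITC excited at 488 nm, emission 530±40 nm; PI excited at 488 nm, emission 680±30 nm. Experiments repeated at least three times.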

[5] = system: CypA; experiment: siRNA knockdown of CypA; type: cell-based, mouse; conditions: HT-22, RT-PCR and immunoblotting
Summary of the method: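 HT-22 cells transfected with scrambled or mouse CypA siRNA (Lipofectamine-2000). One-step RT-PCR on total RNA, GAPDH as reference: cDNA step 60 °C 30 min, 95 °C 2 min, then 30 cycles of 95 °C 30 s, 57 °C 1 min, 70 °C 2 min. Lysates run on SDS-PAGE and blotted to PVDF. Primary antibody overnight at 4 °C, HRP secondary 1:2500, chemiluminescence; tubulin or actin as loading control.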

[6] = system: HT-22 cells; experiment: Real-time impedance; type: cell-based, mouse; conditions: siRNA transfected; glutamate 2 mM, ~15 h, n=8
[7] = system: tAIF; experiment: SPR binding of peptides to tAIF; design: species or system mouse; conditions: direct binding to immobilized protein, applied concentration range
[8] = biological target: CypA (Homo sapiens, UniProt P62937); experiment: SPR direct binding to immobilized CypA
[9] = system: HT-22 cells; experiment: Intracellular Ca2+; type: cell-based, mouse; conditions: glutamate 12 h, Fluo-4; n = 8
Summary of the method: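 Transfected HT-22 cells seeded in 96-well plates and grown 24 h, then treated with 2 mM glutamate for 12 h. Fluo-4 AM (5 μM) added to the medium for 30 min. After washing, fluorescence read on a plate reader at excitation 485 nm and emission 520 nm.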

[10] = system: isolated mitochondria from HT-22 cells; experiment: CCCP-induced depolarization / MPT pore opening in isolated HT-22 mitochondria; type: cell-based, mouse; conditions: 50 μM CCCP
Summary of the method: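 Then treated with 50 μM CCCP protonophore. Δψm followed with 20 nM DiOC6(3) on a fluorescence plate reader. Measurements in triplicate, representative of at least three independent experiments.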

Chain of CypA (Homo sapiens, UniProt P62937) (P62937 whole entry): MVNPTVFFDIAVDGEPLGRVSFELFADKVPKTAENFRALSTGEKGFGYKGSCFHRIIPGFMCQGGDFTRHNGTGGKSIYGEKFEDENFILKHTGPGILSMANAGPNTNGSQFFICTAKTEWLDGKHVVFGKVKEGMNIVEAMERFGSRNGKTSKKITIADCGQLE

siCypA: mouse siRNA targeting CypA: siCypAFw 5′-CUGAAUGGCUGGAUGGCAA-3′ and siCypARev 5′-UUGCCAUCCAGCCAUUCAG-3′ (chemistry not given here)
protection against glutamate-induced cell death by siRNA, MTT [1]: full protection
glutamate-induced nuclear translocation of AIF [2]: very weak nuclear AIF staining
protective effect combined with depletion of extracellular Ca2+ [3]: additive protective effects to depletion of extracellular Ca^2+
protection against glutamate-induced cell death by siRNA, Annexin-V/PI [4]: full protection
CypA expression after siRNA [5]: significantly reduced
protection against glutamate-induced cell death by siRNA, impedance [6]: full protection

ILPEYLSNWTMEKVRREG [AIF(343–360)]
affinity to tAIF (in words) [7]: No affinity to tAIF was detected
affinity for CypA (in words) [8]: very weak affinity
fold lower affinity for CypA compared with AIF(370–394) ([8]; ratio of KD values): 1000 fold

N[C@@H](CCC(=O)O)C(=O)O [Glutamate]
intracellular Ca2+ concentration induced by glutamate [9]: dose-dependent increase

N#CC(C#N)=NNc1cccc(Cl)c1 [CCCP, carbonyl cyanide m-chlorophenyl hydrazone]
loss of Δψm induced by CCCP [10]: strong loss of Δψm
